Laboratory results taken from ChEMBL document CHEMBL3351461, “Discovery of novel, dual mechanism ERK inhibitors by affinity selection screening of an inactive kinase” (J Med Chem, 2014).
Active and inactive are the calls of the source. No cut-off for these calls is given here.

What was measured:
[1] = biological target: Mitogen-activated protein kinase 1 (Mus musculus) (UniProt P63085); test: Inhibition of inactive ERK2 (mouse) coupled with human MEK1 using IMAP peptide substrate after 30 mins by coupled ERK2 assay
[2] = biological target: T1, Dual specificity mitogen-activated protein kinase kinase; MEK1/2 (Homo sapiens) (UniProt P36507+Q02750); test: Binding affinity to unphosphorylated MEK (unknown origin) by temperature dependent fluorescence (TdF) assay
[3] = biological target: T2, Mitogen-activated protein kinase 1 (Homo sapiens, UniProt P28482); test: Inhibition of activated ERK2 (unknown origin) using IMAP peptide substrate after 30 mins by activated ERK2 assay
How it was run: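 IMAP fluorescence-polarization assay. Started with 1 μM substrate peptide (100 nM fluorescein-labelled) and 30 μM ATP. Run 30 min, stopped with IMAP beads, read after 30 min. N = 2.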

[4] = biological target: T2, Mitogen-activated protein kinase 1; test: Binding to unphosphorylated ERK2 (unknown origin) by temperature dependent fluorescence (TdF) assay
[5] = biological target: T2, Mitogen-activated protein kinase 1; test: Binding to phosphorylated ERK2 (unknown origin) by temperature dependent fluorescence (TdF) assay
[6] = biological target: T1, Dual specificity mitogen-activated protein kinase kinase; MEK1/2 (Homo sapiens); test: Binding affinity to phosphorylated MEK (unknown origin) by temperature dependent fluorescence (TdF) assay

T1 sequence (P36507 whole entry, looked up): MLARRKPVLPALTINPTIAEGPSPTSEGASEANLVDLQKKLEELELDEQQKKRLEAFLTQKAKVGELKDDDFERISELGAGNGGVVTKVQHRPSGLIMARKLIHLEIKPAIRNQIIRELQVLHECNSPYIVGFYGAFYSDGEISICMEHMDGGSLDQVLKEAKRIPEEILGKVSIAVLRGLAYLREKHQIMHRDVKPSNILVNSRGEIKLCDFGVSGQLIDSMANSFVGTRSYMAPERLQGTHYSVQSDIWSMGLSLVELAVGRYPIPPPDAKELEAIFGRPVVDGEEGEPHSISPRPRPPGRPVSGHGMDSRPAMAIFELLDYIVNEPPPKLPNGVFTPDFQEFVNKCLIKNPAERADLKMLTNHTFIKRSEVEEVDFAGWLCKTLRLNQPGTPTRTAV
T1 sequence (Q02750 whole entry, looked up): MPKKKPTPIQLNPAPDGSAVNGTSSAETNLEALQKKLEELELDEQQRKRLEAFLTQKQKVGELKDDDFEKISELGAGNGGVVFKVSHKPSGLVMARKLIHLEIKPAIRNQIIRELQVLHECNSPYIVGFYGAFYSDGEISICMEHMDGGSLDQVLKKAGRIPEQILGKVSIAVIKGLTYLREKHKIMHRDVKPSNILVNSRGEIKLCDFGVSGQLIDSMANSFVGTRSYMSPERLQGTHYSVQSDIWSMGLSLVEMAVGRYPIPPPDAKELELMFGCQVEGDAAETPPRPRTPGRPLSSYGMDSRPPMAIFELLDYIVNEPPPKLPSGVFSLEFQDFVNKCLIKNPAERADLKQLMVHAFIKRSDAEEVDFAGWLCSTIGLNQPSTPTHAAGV
Mitogen-activated protein kinase 1 (Mus musculus), sequence (P63085 whole entry, looked up): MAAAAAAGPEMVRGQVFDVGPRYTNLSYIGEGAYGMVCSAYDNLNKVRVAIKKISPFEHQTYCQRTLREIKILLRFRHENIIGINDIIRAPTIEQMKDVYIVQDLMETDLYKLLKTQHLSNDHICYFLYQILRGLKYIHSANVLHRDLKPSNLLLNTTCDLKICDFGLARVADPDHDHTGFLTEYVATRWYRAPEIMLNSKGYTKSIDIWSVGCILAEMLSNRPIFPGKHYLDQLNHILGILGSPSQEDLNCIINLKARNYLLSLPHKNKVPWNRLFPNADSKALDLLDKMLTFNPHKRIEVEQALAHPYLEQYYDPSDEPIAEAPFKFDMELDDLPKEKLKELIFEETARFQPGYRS
T2 sequence (P28482 whole entry): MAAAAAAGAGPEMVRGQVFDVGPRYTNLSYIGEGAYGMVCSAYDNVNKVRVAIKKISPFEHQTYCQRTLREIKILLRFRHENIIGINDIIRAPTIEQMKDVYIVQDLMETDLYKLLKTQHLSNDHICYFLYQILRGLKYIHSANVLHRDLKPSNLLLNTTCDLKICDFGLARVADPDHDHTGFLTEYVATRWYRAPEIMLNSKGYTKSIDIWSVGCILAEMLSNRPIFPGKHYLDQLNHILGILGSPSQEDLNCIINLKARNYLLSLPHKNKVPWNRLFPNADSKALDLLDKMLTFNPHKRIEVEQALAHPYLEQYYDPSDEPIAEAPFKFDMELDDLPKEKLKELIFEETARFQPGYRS

| SMILES | IC50 [1] [nM] | Activity [2] | IC50 [3] [nM] | Kd [4] [nM] | Kd [5] [nM] | Activity [6] |
| --- | --- | --- | --- | --- | --- | --- |
| O=C(Nc1ccc(O)c(Cl)c1)[C@@H]1CCN(CC(=O)N2CCN(c3ccc(Br)cc3)CC2)C1 | 5000 | inactive | 8200 | 930 | 2650 | inactive |
| O=C(Nc1ccc(O)cc1)C1CCN(CC(=O)N2CCN(c3cccc(Cl)c3)CC2)C1 (racemic) | 3400 | inactive | 12200 | 920 | 1650 | inactive |
| O=C(Nc1ccc(O)c(Cl)c1)[C@@H]1CCN(CC(=O)N2CCN(c3ccc(-c4ccsc4)cc3)CC2)C1 | 2100 | inactive | 20000 | 290 | 980 | inactive |
| O=C(Nc1ccc(O)c(Cl)c1)[C@@H]1CCN(CC(=O)N2CCN(c3cccc(Cl)c3)CC2)C1 | 700 | inactive | 2100 | 70 | 150 | inactive |
| CC(=O)c1ccc(N2CCN(C(=O)CN3CC[C@H](C(=O)Nc4ccc(O)c(Cl)c4)C3)CC2)cc1 | 3600 | inactive | 32000 | 360 | 870 | inactive |
| CC(=O)c1ccc(N2CCN(C(=O)CN3CCC(C(=O)Nc4ccc(O)cc4)C3)CC2)cc1 (racemic) | 4000 | inactive | 18600 | 1060 | 1890 | inactive |
| CC(=O)c1ccc(N2CCN(C(=O)CN3CC[C@@H](C(=O)Nc4cc(Cl)c(O)c(Cl)c4)C3)CC2)cc1 | > 10000 | inactive | – | > 10000 | > 10000 | inactive |
| CC(=O)c1ccc(N2CCN(C(=O)CN3CC[C@@H](C(=O)Nc4ccc(O)c(Br)c4)C3)CC2)cc1 | 440 | inactive | 3600 | – | – | inactive |
| CC(=O)c1ccc(N2CCN(C(=O)CN3CC[C@@H](C(=O)Nc4ccc(O)c(F)c4)C3)CC2)cc1 | 1300 | inactive | 11600 | 280 | 630 | inactive |
